PubChem BioAssay
Results filed as inconclusive are left out.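 The calls were made as follows, unless noted: active = cell viability at or below a set limit in both duplicate runs, the limit being the all-compound median minus 4 SD (cut at about 23% in these data, passing the limit was not always enough); inconclusive = no clear call, values can overlap the other calls; inactive = the rest.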

What was measured:
[1] = OD615 S. cerevisiae growth inhibition, permissive medium, pilot counter-assay, permissive growth control for S. cerevisiae lifespan shortening project (AID 705;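 active = growth inhibition above 25% in both replicates, a cutoff set 3 SD above the mean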); details: OD615, 24 h, at 10 µM, stronger effect = higher value
Outline: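 System: S. cerevisiae with engineered DeaD lifespan system. Medium: SC raffinose/galactose permissive medium. Doses: single compound dose of 10 µM, 0.25% DMSO final. Schedule: 24 h exposure, 30 °C. Measured by: OD615 turbidity read. Read-out: growth inhibition.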

[2] = Restrictive medium S. cerevisiae growth inhibition, OD615, pilot screen of yeast lifespan reduction project, restrictive growth control (AID 706;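 active = growth inhibition above a set limit, 3 SD over mean compound inhibition, in both replicates, cut at about 43% in these data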;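 also: modified DeaD lifespan yeast strain shifted to restrictive glucose medium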); details: OD615, 48 h, at 10 µM, stronger effect = higher value
Outline: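 Assay system – genetically modified Saccharomyces cerevisiae, DeaD replicative lifespan assay strain · Medium – CSMM-D glucose medium · Doses – 10 µM compound, 0.25% DMSO · Times – 4 h pre-incubation, 48 h exposure at 30 °C · Signal – optical density at 615 nm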

[3] = viability gain of MRP-1-high H69AR cells under doxorubicin, pilot screen, MRP-1 activator project, CellTiter-Glo, duplicate (AID 807;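 active = viability increase at or above a cutoff of the median across tested compounds plus 3 SD, cut at about 8.5% in these data, passing the limit was not always enough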;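 also: compound pretreatment 18-22 h then 72 h combined with doxorubicin; 0% = doxorubicin alone and 100% = vehicle without doxorubicin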); details: H69AR viability with doxorubicin, CellTiter-Glo luminescence; at 10 µM; stronger effect = higher value
[4] = growth suppression of beta-catenin knockout HCT116, pilot screen, human colon tumor cells (AID 823); details: CellTiter-Glo, 60 h, at 10 µM, stronger effect = lower value;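 also: 0% = wells killed by 20 µM Hyamine and 100% = untreated DMSO cell wells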
[5] = growth suppression of PTEN-deleted HCT116, pilot screen, cell-based, HCT116 clonal line, CellTiter-Glo (AID 824;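 active = viability at or below 27.92% in each of two runs, the all-compound median minus 4 SD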;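 also: 0% = 20 µM Hyamine control and 100% = vehicle cell control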); details: 60 h, at 10 µM, stronger effect = lower value
[6] = inhibitors of the yeast RAM network, pilot screen, dse1pr::URA3 reporter, 5-FOA selection (AID 869;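 active = inhibition over a set limit, the all-compound mean plus 3 SD, in both replicate runs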;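 also: 0% = DMSO wells with no growth and 100% = 10 µM 1-NA-PP1 with full growth; RAM network block rescues cells from 5-FOA so hits raise OD615 growth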); details: S. cerevisiae dse1pr::URA3 5-FOA growth, OD615, 2 d; at 10 µM; stronger effect = higher value; strain carries analog-sensitive mutant Cbk1 kinase
[7] = RAM signaling pathway blockade in yeast – S. cerevisiae, Pdr1DBD-CYC8 efflux-inhibited sensitized strain, primary screen (AID 1298;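 active = RAM network inhibition above 8.4% in each of two replicates, 3 SD over the compound average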;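 also: 0% = DMSO untreated cells without growth and 100% = 10 µM 1-NA-PP1 full growth; higher means more yeast growth rescued from 5-FOA killing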); details: S. cerevisiae cbk1-as DSE1-URA3 strain, 5-FOA growth OD615, 2 d; at 50 µM; stronger effect = higher value

CCOC(=O)CSc1nnc(CSc2nc3sc4c(c3c(=O)[nH]2)CCC4)n1C
inactive: growth inhibition [1] -5.48% | growth inhibition [2] 4.33% | viability increase [3] -2% | viability [4] 98.4% | viability [5] 107% | inhibition [6] 0.35% | RAM network inhibition [7] 6.56%

Cc1ccc(NS(=O)(=O)c2ccc3c(c2)oc(=O)n3C)cc1F
inactive: growth inhibition [1] -11% | growth inhibition [2] -10.8% | viability increase [3] 0.32% | viability [4] 89.1% | viability [5] 86.1% | inhibition [6] 1.1% | RAM network inhibition [7] 3.85%

O=C(Nc1cccc(OC(F)(F)F)c1)c1ccc(Br)o1
inactive: growth inhibition [1] -1.13% | growth inhibition [2] 9.08% | viability increase [3] 1.31% | viability [4] 81.6% | viability [5] 75.1% | inhibition [6] 2.96% | RAM network inhibition [7] 0.92%

Nc1nc(NC(=O)c2cccc(S(=O)(=O)N3CCCCCC3)c2)nc(-c2ccccc2)n1
inactive: growth inhibition [1] -1.66% | growth inhibition [2] 6.65% | viability increase [3] -4.04% | viability [4] 74.8% | viability [5] 74.4% | inhibition [6] 3.56% | RAM network inhibition [7] 4.53%

COc1ccc(N(CC(=O)N2CC=C(c3ccccc3)CC2)S(=O)(=O)c2c(C)noc2C)cc1
inactive: growth inhibition [1] -3.14% | growth inhibition [2] 1.52% | viability increase [3] -4.79% | viability [4] 98.1% | viability [5] 97.2% | inhibition [6] 1.41% | RAM network inhibition [7] 2.09%

COc1ccc(C)cc1S(=O)(=O)N1CCN(S(=O)(=O)c2cc(C)ccc2OC)C(C)C1 (stereo not drawn)
inactive: growth inhibition [1] -8.75% | growth inhibition [2] -8.42% | viability increase [3] -3.35% | viability [4] 88.7% | viability [5] 85.6% | inhibition [6] 2.99% | RAM network inhibition [7] 2.61%

O=C1C2C3c4ccccc4C(c4ccccc43)C2C(=O)N1Cc1ccco1 (stereo not drawn)
inactive: growth inhibition [1] -2.21% | growth inhibition [2] 5.63% | viability increase [3] -3.21% | viability [4] 97% | viability [5] 93.4% | inhibition [6] 0% | RAM network inhibition [7] 4.51%

CN(C)Cc1c(O)ccc2occ(C(O)c3ccccc3)c12 (stereo not drawn)
inactive: growth inhibition [1] -13.2% | growth inhibition [2] -4.58% | viability increase [3] -3.71% | viability [4] 77.2% | viability [5] 82.5% | inhibition [6] 1.07% | RAM network inhibition [7] 4.33%

O=S(=O)(c1cccc(-n2cnnn2)c1)N1CCOCC1
inactive: growth inhibition [1] -5.21% | growth inhibition [2] -3.17% | viability increase [3] -1.69% | viability [4] 94.3% | viability [5] 93% | inhibition [6] 1.6% | RAM network inhibition [7] 2.96%

CS(=O)(=O)Nc1ccc2c3c(cccc13)CC2
inactive: growth inhibition [1] -15.4% | growth inhibition [2] -15.1% | viability increase [3] -1.25% | viability [4] 97.7% | viability [5] 90.1% | inhibition [6] 1.14% | RAM network inhibition [7] 7.52%

CCOC(=O)c1cc(-c2nnc(-c3ccc(Cl)cc3)o2)c(C)nc1C
inactive: growth inhibition [1] -16.3% | growth inhibition [2] -14.2% | viability increase [3] -0.9% | viability [4] 99.7% | viability [5] 93.6% | inhibition [6] 2.19% | RAM network inhibition [7] 2.13%

COc1ccc(-c2nc(CS(=O)CC(=O)NC3CCCc4ccccc43)c(C)o2)cc1OC (stereo not drawn)
inactive: growth inhibition [1] -8.29% | growth inhibition [2] 3.54% | viability increase [3] -2.94% | viability [4] 84.5% | viability [5] 90.9% | inhibition [6] 1.64% | RAM network inhibition [7] 8.66%

Cc1occc1-c1nnc2sc(-c3ccc(-c4ccc(Cl)cc4)o3)nn12
inactive: growth inhibition [1] 7.94% | growth inhibition [2] 21.2% | viability increase [3] 2.86% | viability [4] 106% | viability [5] 95.8% | inhibition [6] 3.19% | RAM network inhibition [7] 5.57%

CN(C)CCNC(=O)c1ccc2c(c1)N(Cc1ccc(F)cc1)CCS2
inactive: growth inhibition [1] -2.46% | growth inhibition [2] 0.095% | viability increase [3] -6.05% | viability [4] 47.8% | viability [5] 55.1% | inhibition [6] 0.835% | RAM network inhibition [7] 0.57%

COC(=O)c1ccc(NC(=O)CNC(=O)C2CCCCC2)cc1
inactive: growth inhibition [1] -0.115% | growth inhibition [2] -0.73% | viability increase [3] -0.57% | viability [4] 98.4% | viability [5] 88.1% | inhibition [6] 0.625% | RAM network inhibition [7] 1.94%

Cc1onc(-c2ccccc2Cl)c1C(=O)Nc1nnc(-c2ccc(F)cc2)s1
inactive: growth inhibition [1] -16.7% | growth inhibition [2] -1.93% | viability increase [3] 2.9% | viability [4] 98.5% | viability [5] 90.5% | inhibition [6] 2.51% | RAM network inhibition [7] 5.79%

COc1ccc(C2C(C#N)=C(N)N3C(=C2C#N)Sc2ccccc23)cc1 (stereo not drawn)
inactive: growth inhibition [1] -1.28% | growth inhibition [2] -4.12% | viability increase [3] -0.06% | viability [4] 98.9% | viability [5] 102% | inhibition [6] 1.09% | RAM network inhibition [7] 8.82%

CCSc1nc2c(c(=O)[nH]1)C(C(C)C)C(C#N)=C(N)O2 (stereo not drawn)
inactive: growth inhibition [1] -20.5% | growth inhibition [2] -13% | viability increase [3] -2.8% | viability [4] 106% | viability [5] 98.9% | inhibition [6] 0.63% | RAM network inhibition [7] 2.73%

Oc1cccc(/C=N/c2c(-c3ccco3)nc3ccccn23)c1
inactive: growth inhibition [1] -9.82% | growth inhibition [2] -4.22% | viability increase [3] -3.47% | viability [4] 87.7% | viability [5] 93.7% | inhibition [6] 2% | RAM network inhibition [7] 5.22%

CC1Cc2nc(SCC(=O)NCc3ccco3)n(Cc3ccccc3)c(=O)c2S1 (stereo not drawn)
inactive: growth inhibition [1] -6.15% | growth inhibition [2] -15.7% | viability increase [3] -6.41% | viability [4] 91.1% | viability [5] 87.3% | inhibition [6] 3.45% | RAM network inhibition [7] 3.84%

CC1(C)CC(=O)c2c(Cc3ccccc3)n[nH]c2C1
inactive: growth inhibition [1] 0.375% | growth inhibition [2] -8.27% | viability increase [3] -1.7% | viability [4] 98.3% | viability [5] 90.5% | inhibition [6] 2.2% | RAM network inhibition [7] -0.11%

CC(C)(C)n1nc2c(c1NC(=O)Cc1cccs1)CSC2
inactive: growth inhibition [1] -8.2% | growth inhibition [2] 12.2% | viability increase [3] -1.56% | viability [4] 93.8% | viability [5] 92.4% | inhibition [6] 0.95% | RAM network inhibition [7] 0.94%

CCN1CCN(c2cc(C)c3cc(NC(=O)Cc4ccc(OC)c(OC)c4)ccc3n2)CC1
inactive: growth inhibition [1] -15.9% | growth inhibition [2] -16.5% | viability increase [3] -5.64% | viability [4] 75.5% | viability [5] 77.2% | inhibition [6] 3.25% | RAM network inhibition [7] -0.95%

NC(=O)c1cc(Cl)cn(-c2ccccc2)c1=O
inactive: growth inhibition [1] -13% | growth inhibition [2] -5.85% | viability increase [3] -0.12% | viability [4] 99.7% | viability [5] 95% | inhibition [6] 1.81% | RAM network inhibition [7] 4.23%
